ChEMBL document CHEMBL2412990, “Synthesis and pharmacological evaluation of new N-phenylpiperazine derivatives designed as homologues of the antipsychotic lead compound LASSBio-579” (Eur J Med Chem, 2013)
Activity calls are given as the source filed them. The rule behind the calls is not given here.

Columns and labels:
[1] = target: T1, Alpha-1B adrenergic receptor (Rattus norvegicus, UniProt P15823); experiment: Displacement of [3H]-[…] from alpha1B adrenoreceptor in rat liver membranes after 45 mins by liquid scintillation counting; format: cell membranes, Membrane
T1 sequence (P15823 whole entry): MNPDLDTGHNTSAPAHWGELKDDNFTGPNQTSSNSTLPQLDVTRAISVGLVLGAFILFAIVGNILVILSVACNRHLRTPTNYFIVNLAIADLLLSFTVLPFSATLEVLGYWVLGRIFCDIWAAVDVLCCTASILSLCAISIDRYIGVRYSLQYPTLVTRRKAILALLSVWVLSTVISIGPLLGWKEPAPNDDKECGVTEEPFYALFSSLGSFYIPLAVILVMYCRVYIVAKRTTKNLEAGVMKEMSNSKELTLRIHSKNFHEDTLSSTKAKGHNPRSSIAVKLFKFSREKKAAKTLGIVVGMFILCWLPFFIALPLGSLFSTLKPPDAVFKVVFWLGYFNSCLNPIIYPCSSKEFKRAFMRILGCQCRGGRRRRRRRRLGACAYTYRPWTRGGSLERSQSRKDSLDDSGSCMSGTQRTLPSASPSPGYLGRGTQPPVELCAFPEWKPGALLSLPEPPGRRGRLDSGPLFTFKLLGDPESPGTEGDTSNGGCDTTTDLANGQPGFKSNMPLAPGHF

[2] = target: T2, Adrenergic receptor alpha-2 (Rattus norvegicus, UniProt P22086+P19328+P22909); experiment: Displacement of [3H]-RX821002 from alpha2 adrenoreceptor in rat brain cortical membranes after 45 mins by liquid scintillation counting; format: cell membranes, Membrane
T2 sequence (P22086 whole entry): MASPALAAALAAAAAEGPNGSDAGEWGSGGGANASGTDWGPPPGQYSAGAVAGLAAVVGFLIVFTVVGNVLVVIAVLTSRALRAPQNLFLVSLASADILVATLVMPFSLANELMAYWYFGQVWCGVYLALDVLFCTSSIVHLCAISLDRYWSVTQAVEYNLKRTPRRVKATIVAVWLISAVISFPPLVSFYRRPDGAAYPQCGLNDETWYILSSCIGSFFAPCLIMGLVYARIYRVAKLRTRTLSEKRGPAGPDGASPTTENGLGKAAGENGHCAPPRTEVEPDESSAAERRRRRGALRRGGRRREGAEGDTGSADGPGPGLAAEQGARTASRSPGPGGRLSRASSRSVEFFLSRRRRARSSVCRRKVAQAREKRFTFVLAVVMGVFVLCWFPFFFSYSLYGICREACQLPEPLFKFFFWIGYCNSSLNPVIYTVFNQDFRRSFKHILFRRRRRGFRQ
T2 sequence (P19328 whole entry): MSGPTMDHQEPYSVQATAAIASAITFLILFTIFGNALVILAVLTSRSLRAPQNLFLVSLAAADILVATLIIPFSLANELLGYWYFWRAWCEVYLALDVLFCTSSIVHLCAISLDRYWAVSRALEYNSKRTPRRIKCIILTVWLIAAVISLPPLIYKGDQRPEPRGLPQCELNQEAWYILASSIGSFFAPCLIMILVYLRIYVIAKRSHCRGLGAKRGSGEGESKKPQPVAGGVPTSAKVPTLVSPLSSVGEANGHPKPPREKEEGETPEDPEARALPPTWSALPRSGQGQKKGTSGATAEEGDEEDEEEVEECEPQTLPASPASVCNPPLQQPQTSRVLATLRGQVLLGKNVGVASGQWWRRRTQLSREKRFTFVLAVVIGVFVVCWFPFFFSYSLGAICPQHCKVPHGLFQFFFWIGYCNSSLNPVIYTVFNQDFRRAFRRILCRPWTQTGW
T2 sequence (P22909 whole entry): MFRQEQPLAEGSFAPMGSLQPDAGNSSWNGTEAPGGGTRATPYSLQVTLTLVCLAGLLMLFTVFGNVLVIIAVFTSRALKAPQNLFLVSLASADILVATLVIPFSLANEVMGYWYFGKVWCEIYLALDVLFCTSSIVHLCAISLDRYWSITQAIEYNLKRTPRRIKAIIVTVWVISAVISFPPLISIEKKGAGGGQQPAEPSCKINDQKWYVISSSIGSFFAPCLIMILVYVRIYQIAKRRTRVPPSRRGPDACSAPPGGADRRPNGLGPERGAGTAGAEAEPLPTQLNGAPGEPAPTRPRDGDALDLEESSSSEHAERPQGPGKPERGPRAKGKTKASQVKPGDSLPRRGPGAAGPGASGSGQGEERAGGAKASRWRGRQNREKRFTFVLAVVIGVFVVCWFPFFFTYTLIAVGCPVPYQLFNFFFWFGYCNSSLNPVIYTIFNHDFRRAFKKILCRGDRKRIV

D(2) dopamine receptor = D(2) dopamine receptor (Rattus norvegicus, UniProt P61169); experiment: Displacement of [3H]-YM-09151-2 from D2 receptor in rat brain striatal membranes after 60 mins by liquid scintillation counting; format: cell membranes, Membrane
Sequence of D(2) dopamine receptor (P61169 whole entry): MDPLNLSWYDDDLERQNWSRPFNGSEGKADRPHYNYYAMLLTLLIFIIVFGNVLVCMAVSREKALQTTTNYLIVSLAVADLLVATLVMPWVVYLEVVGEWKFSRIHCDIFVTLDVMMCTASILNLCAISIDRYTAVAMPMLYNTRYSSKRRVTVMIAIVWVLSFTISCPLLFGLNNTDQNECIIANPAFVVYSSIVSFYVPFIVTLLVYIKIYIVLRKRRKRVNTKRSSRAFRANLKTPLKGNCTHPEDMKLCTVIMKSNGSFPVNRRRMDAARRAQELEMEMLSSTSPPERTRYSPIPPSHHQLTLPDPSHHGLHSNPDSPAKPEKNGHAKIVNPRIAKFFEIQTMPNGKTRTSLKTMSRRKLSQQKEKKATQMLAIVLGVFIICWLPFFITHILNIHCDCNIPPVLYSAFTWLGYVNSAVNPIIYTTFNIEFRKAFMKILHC

[3] = target: Dopamine D2 receptor and Serotonin 2a receptor (D2 and 5HT2a) (Rattus norvegicus) (UniProt P61169+P14842); experiment: Selectivity ratio of Ki for dopamine D2 receptor in rat brain striatal membranes to Ki for 5HT2A receptor in rat brain cortical membranes; format: cell membranes; conditions: Membrane
Sequence of Dopamine D2 receptor and Serotonin 2a receptor (D2 and 5HT2a) (Rattus norvegicus) (P14842 whole entry, looked up): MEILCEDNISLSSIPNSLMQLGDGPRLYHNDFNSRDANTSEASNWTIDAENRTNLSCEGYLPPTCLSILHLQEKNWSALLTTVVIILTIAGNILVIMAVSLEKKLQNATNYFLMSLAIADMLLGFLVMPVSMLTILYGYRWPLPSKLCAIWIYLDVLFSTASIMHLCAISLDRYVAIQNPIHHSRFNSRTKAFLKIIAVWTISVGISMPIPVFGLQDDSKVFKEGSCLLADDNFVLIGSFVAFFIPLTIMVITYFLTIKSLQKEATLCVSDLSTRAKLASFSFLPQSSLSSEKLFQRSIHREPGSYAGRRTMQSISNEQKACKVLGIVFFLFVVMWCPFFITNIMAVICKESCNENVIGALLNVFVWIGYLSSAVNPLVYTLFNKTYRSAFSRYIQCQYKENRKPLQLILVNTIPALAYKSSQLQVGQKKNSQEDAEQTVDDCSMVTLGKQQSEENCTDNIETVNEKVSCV
Sequence of Dopamine D2 receptor and Serotonin 2a receptor (D2 and 5HT2a) (Rattus norvegicus) (P61169 whole entry, looked up): as the sequence (P61169 whole entry) above

Mus musculus [4] = experiment: Antipsychotic activity in CF1 mouse assessed as prevention of apomorphine-induced climbing behaviour at 0.1 to 10 mg/kg, ip administered 30 mins prior apomorphine challenge measured 5 to 30 mins post challenge; format: functional, organism-based
Outline: (§1)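 Adult male mice, 25–35 g, dosed i.p. at 10 ml/kg, then placed in wire-bar cages for 30 min. Apomorphine 4 mg/kg s.c. followed. Climbing was scored 0–4 for 1 min at 5, 10, 15, 20, 25 and 30 min; the climbing index is the sum of scores. n = 7–9. Analysed by one-way ANOVA with Newman-Keuls post hoc test.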

Mus musculus [5] = experiment: Toxicity in CF1 mouse assessed as reduction in locomotor activity measuring number of crossings at 10 mg/kg, ip administered 30 mins prior ketamine challenge measured for 20 mins post challenge; format: organism-based; parameters: dose 10 mg/kg, route intraperitoneal; conditions: in vivo
Mus musculus [6] = experiment: Antipsychotic activity in ip dosed CF1 mouse assessed as prevention of apomorphine-induced climbing behaviour compound administered 30 mins prior apomorphine challenge measured 5 to 30 mins post challenge; format: functional, organism-based; outline: as §1
[7] = target: 5-hydroxytryptamine receptor 2A (Rattus norvegicus) (UniProt P14842); experiment: Antagonist activity at 5HT2A receptor in rat brain cortical membranes assessed as inhibition of [3H]-ketanserin binding to receptor after 15 mins by competition assay in absence of GTP; format: cell membranes
Sequence of 5-hydroxytryptamine receptor 2A (Rattus norvegicus) (P14842 whole entry): as the sequence (P14842 whole entry, looked up) above
Outline: (§2)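 Rat cortical membranes, 150 µg protein, with 1 nM [3H]-ketanserin and 100 nM prazosin in 50 mM Tris-HCl pH 7.4, 37 °C, 15 min. Non-specific binding was defined with ketanserin. For the GTP shift, paired competition curves were run without and with guanylyl nucleotide (0.1 mM Gpp(NH)p or 1 mM GTP).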

[8] = target: 5-hydroxytryptamine receptor 2A (Rattus norvegicus) (UniProt P14842); experiment: Antagonist activity at 5HT2A receptor in rat brain cortical membranes assessed as inhibition of [3H]-ketanserin binding to receptor after 15 mins by competition assay in presence of GTP; format: cell membranes; outline: as §2
[9] = system: Alpha-2 adrenergic receptor (Rattus norvegicus); experiment: Antagonist activity at alpha2 adrenoreceptor in rat brain cortical membranes assessed as inhibition of [3H]-RX821002 binding to receptor after 45 mins by competition assay in absence of GTP

SMILES | Ki [1] | Ki [2] | Ki (D(2) dopamine receptor) | Ratio Ki [3] | inhibition [7] | inhibition [8] | inhibition [9] | Activity (Mus musculus [4]) | Activity (Mus musculus [5]) | Activity (Mus musculus [6])
Clc1ccc(-n2cc(CCCN3CCN(c4ccccc4)CC3)cn2)cc1 | 700 nM | 1600 nM | 680 nM |  |  |  |  |  |  | 
Clc1ccc(-n2cc(CN3CCN(c4ccccc4)CC3)cn2)cc1 | 2600 nM | 2500 nM | 390 nM | 0.056 |  |  |  | Active |  | 
Clc1ccc(-n2cc(COCCN3CCN(c4ccccc4)CC3)cn2)cc1 | 850 nM | 2100 nM | 1900 nM |  |  |  |  |  |  | 

Now those with a lower Ki [1], led by results:

Ki [1] | Ki [2] | Ki (D(2) dopamine receptor) | Ratio Ki [3] | inhibition [7] | inhibition [8] | inhibition [9] | SMILES | Activity (Mus musculus [4]) | Activity (Mus musculus [5]) | Activity (Mus musculus [6])
570 nM | 610 nM | 250 nM | 0.4 | Active | Active | Active | Clc1ccc(-n2cc(CCCCN3CCN(c4ccccc4)CC3)cn2)cc1 |  | Toxic | Dose-dependent effect
400 nM | 2800 nM | 790 nM |  |  |  |  | Clc1ccc(-n2cc(COCCCN3CCN(c4ccccc4)CC3)cn2)cc1 |  |  | 
380 nM | 1400 nM | 490 nM |  |  |  |  | Clc1ccc(-n2cc(CCCCCN3CCN(c4ccccc4)CC3)cn2)cc1 |  |  | 
